# In ChEMBL document CHEMBL1154704, “Synthesis, anti-HCV, antioxidant, and peroxynitrite inhibitory activity of fused benzosuberone derivatives” (Eur J Med Chem, 2010):
# Experiments:
# [1] = Inhibition of peroxynitrite-induced 3-nitrotyrosin formation by HPLC; assay type: functional
# Method in brief: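 Equimolar tyrosine and peroxynitrite with compound at increasing concentrations in 100 mM phosphate buffer pH 7.4, 37 °C for 15 min. Peroxynitrite stock quantified at 302 nm (ε 1670 cm⁻¹ M⁻¹), held on ice ≤30 min after thawing. 3-Nitrotyrosine measured by HPLC; control peroxynitrite plus tyrosine; mean ± SD of 3 independent experiments.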
# [2] = test system: Radical scavenging activity; assay: Antioxidant activity assessed as DPPH radical scavenging activity by microplate reader assay; assay type: functional; set-up: concentration or dose not given beside the values
# Method in brief: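 Compounds or ascorbic acid standard added to DPPH radical in methanol, ratio 1:9; incubated dark 37 °C 30 min; absorbance decrease read at 515 nm on plate reader. Blank of DMSO plus DPPH; solvent control taken as 0% scavenging. Triplicate; reported as % decrease in DPPH absorbance, mean ± SD.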
# Hepatitis C virus = assay: Antiviral activity HCV in replicon cells assessed as inhibition of NS3-4A protease activity by RT-PCR; assay type: functional, Hepacivirus hominis
# Method in brief: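 Replicon cells seeded at 1×10⁴/well; next day incubated at 37 °C with serially diluted agents in DMEM + 2% FBS + 0.5% DMSO for the indicated period. Total RNA extracted, HCV RNA copy number by quantitative RT-PCR; five replicates per point; ribavirin control. Cytotoxicity by MTS viability in same settings; Huh-7 1×10⁴ or HepG2 4×10⁴ cells/well.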
Compound,IC50 [1] [µM],Activity [2] [%],MIC (Hepatitis C virus) [µg/mL]
O=c1cc(-c2ccccc2)nc2n(-c3ccccc3)nc(-c3ccc4c(n3)-c3ccccc3CCC4)n12,349,40,1.15
Cc1c(C)c2c(c(C)c1O)CCC(C)(C(=O)O)O2 (configuration not stated) [TROLOX],58.4,–,–
CCOC(=O)c1cc2c(nc1C)-c1ccccc1CCC2,329,54.4,3.58
O=C1O[C@H]([C@@H](O)CO)C(O)=C1O,–,79,–
CC(=O)c1cc2c(nc1C)-c1ccccc1CCC2,158,37.2,7.09
c1ccc2c(c1)CCCc1c[nH]nc1-2,277,45.4,6.22
N#Cc1cc2c([nH]c1=O)-c1ccccc1CCC2,291,27.4,4.45
c1ccc2c(c1)CCCc1cnc3nc4ccccc4n3c1-2,342,28.2,6
NC(=O)c1ncn([C@@H]2O[C@H](CO)[C@@H](O)[C@H]2O)n1 [RIBAVIRIN],–,–,16.1
c1ccc2c(c1)CCCc1ccc(-c3ccc4ccccc4c3)nc1-2,170,54.2,5.98
c1ccc2c(c1)CCCc1cnc3ncnn3c1-2,315,27.7,2.21
CN(C)/C=C1\CCCc2ccccc2C1=O,146,57.9,–
c1ccc2c(c1)CCCc1cnoc1-2,149,44.1,7.66
